Results on eleven compounds are retold here after ChEMBL document CHEMBL3351381, “Synthesis, structure-activity relationship studies, and antibacterial evaluation of 4-chromanones and chalcones, as well as olympicin A and derivatives” (J Med Chem, 2014).

The structures appear in SMILES notation. Values after ≈ are worked out from the molar mass of the structure shown. Where only a bound is given, the exact number is not on record here.

Data set [1] relates to Vero. The experiment in a line: Cytotoxicity against african green monkey Vero cells assessed as reduction in cell viability by MTT assay. As to conditions: Chlorocebus sabaeus. Format: cell-based. Summed up: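 Vero kidney epithelial cells (ATCC CCL-81) in DMEM/10% FBS, trypsinized, seeded near 10% confluence, left overnight to adhere; medium swapped for DMEM/FBS with 2-fold serial compound dilutions.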
For orientation: Formazan colour is commonly taken as a measure of viable cells.

Data set [2] concerns Staphylococcus aureus. The experiment in a line: Antimicrobial activity against Staphylococcus aureus Newman. Format: functional.
The test system of data set [3] is Pseudomonas aeruginosa. The experiment in a line: Antimicrobial activity against Pseudomonas aeruginosa PAO1 at >200 ug/ml by microbroth dilution method. Format: functional. Background: Broth dilution looks for growth in wells or tubes with falling amounts of substance.
A short description of data set [4]: Solubility of the compound in DMEM/FBS medium. Type of data set: physicochemical. The gist of the method:
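Solubility limit estimated from 2-fold serial dilutions in DMEM with 5% FBS kept overnight at 37 °C; highest concentration with no visible precipitate taken.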

Data set [5] relates to Escherichia coli. The experiment in a line: Antimicrobial activity against Escherichia coli K-12 by microbroth dilution method. Type of data set: functional.
Data set [6] has as its system Enterococcus faecalis. The experiment in a line: Antimicrobial activity against Enterococcus faecalis ATCC 33186 by microbroth dilution method. Format: functional.
In data set [7] the test system is Mycobacterium tuberculosis. The experiment in a line: Antimicrobial activity against Mycobacterium tuberculosis H37Rv by microbroth dilution method. Format: functional.
The nature of data set [8]: Selectivity index, ratio of CC50 for african green monkey Vero cells to IC50 for methicillin-resistant Staphylococcus aureus NRS 70. Format: functional. The gist of the method: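 Vero kidney epithelial cells were grown in DMEM/10% FBS, trypsinized, seeded at about 10% confluence and left overnight to adhere. They were then exposed to 2-fold serial compound dilutions in DMEM/FBS, and viability was read by MTT after overnight solubilization. SI = cytotoxic IC50 divided by MIC against MRSA.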

Data set [9] concerns Klebsiella pneumoniae. The experiment in a line: Antimicrobial activity against Klebsiella pneumoniae ATCC 33495 at >200 ug/ml by microbroth dilution method. Type of data set: functional.
Data set [10] in a line: Inhibition of Escherichia coli topoisomerase 4 assessed as inhibition of decatenation of catenated kinetoplast DNA after 30 mins by electrophoretic analysis.
The subject of data set [11] is Staphylococcus aureus. The experiment in a line: Antimicrobial activity against methicillin-sensitive Staphylococcus aureus ATCC 29213 by microbroth dilution method. Format: functional.
The test system of data set [12] is Staphylococcus aureus. The experiment in a line: Antimicrobial activity against methicillin-resistant Staphylococcus aureus NRS 70 by microbroth dilution method. Format: functional.
For data set [13], the system named is Escherichia coli. The experiment in a line: Antimicrobial activity against tolC-deficient Escherichia coli by microbroth dilution method. Format: functional.
Data set [14] in a line: Inhibition of purified recombinant Escherichia coli topoisomerase 1 assessed as relaxation of supercoiled plasmid DNA after 30 mins by electrophoretic analysis.
In data set [15] the target is DNA gyrase (Escherichia coli, UniProt P0AES4+P0AES6). The experiment in a line: Inhibition of Escherichia coli DNA gyrase assessed as supercoiled plasmid DNA formation after 30 mins by electrophoretic analysis. Format: protein-complex assay.

As for `CSc1ccc2c(c1)N(CCC1CCCCN1C)c1ccccc1S2` (stereo not drawn) [THIORIDAZINE], the half-inhibitory concentration (IC50) in data set [1] came out at 5.3 µg/mL (≈ 14.3 µM).

For the compound `N#CC(C#N)=NNc1cccc(Cl)c1` [CARBONYL CYANIDE M-CHLOROPHENYLHYDRAZONE], the MIC in data set [2] turned out to be 6.25 µg/mL (≈ 30.5 µM).

`CCCCCCCC1C/C(=N\O)c2c(O)cc(O)cc2O1` (stereo not drawn): the MIC was greater than 200 µg/mL in [3]; greater than 200 µg/mL in data set [5]; 6.25 µg/mL (≈ 21.3 µM) in data set [6]; 100 µg/mL (≈ 341 µM) in data set [7]; greater than 200 µg/mL in [9]. In addition, in data set [4], the solubility was greater than 200 µg/mL. Also, the half-inhibitory concentration (IC50) in data set [1] amounted to 9.6 µg/mL (≈ 32.7 µM). Besides, in data set [8], the “Selectivity Index” value is reported as 3.1.

In the case of `CCn1cc(C(=O)O)c(=O)c2ccc(C)nc21` [NALIDIXIC ACID], in data set [10], the half-inhibitory concentration (IC50) was determined as 806 µM.

Consider `C=CCOc1ccccc1/C=C/C(=O)c1ccc(O)cc1`, for which the MIC is 12.5 µg/mL (≈ 44.6 µM) in data set [11]; greater than 200 µg/mL in data set [3]; greater than 200 µg/mL in [5]; 6.25 µg/mL (≈ 22.3 µM) in data set [12]; 100 µg/mL (≈ 357 µM) in data set [6]; 200 µg/mL (≈ 713 µM) in data set [7]. Besides, the results for the MIC in [9] and in data set [13] were greater than 200 µg/mL and 6.25 µg/mL (≈ 22.3 µM), respectively.

For the compound `CCCCCCOc1ccccc1/C=C/C(=O)c1ccc(O)cc1O`, the MIC in [11] is 3.13 µg/mL (≈ 9.19 µM); in data set [3] it was greater than 200 µg/mL; in data set [5], greater than 200 µg/mL; in data set [12], 0.78 µg/mL (≈ 2.29 µM); in data set [6] it was 1.56 µg/mL (≈ 4.58 µM); in data set [7], greater than 200 µg/mL. Also, the MIC in [9] and in data set [13] was greater than 200 µg/mL throughout. Also, the solubility in data set [4] is greater than 200 µg/mL. The IC50 is greater than 500 µM in data set [14], 7.2 µg/mL (≈ 21.2 µM) in [1], greater than 1000 µM in data set [15] and 60 µM in [10]. Besides, the “Selectivity Index” value in data set [8] was 9.2.

On to `CCCCCCCC1CC(=O)c2c(OCOC)cc(OCOC)cc2O1` (stereo not drawn), for which the MIC is greater than 200 µg/mL in [11]; greater than 200 µg/mL in [3]; greater than 200 µg/mL in data set [5]; greater than 200 µg/mL in [12]; greater than 200 µg/mL in [6]; 50 µg/mL (≈ 136 µM) in data set [7]. Moreover, the figures for the MIC in [9] and in data set [13] were greater than 200 µg/mL and 12.5 µg/mL (≈ 34.1 µM), respectively.

Turning to `CCCCCCC1CC(=O)c2ccc(O)cc2O1` (stereo not drawn), the MIC in data set [11] is greater than 200 µg/mL; in [3], greater than 200 µg/mL; in data set [5], greater than 200 µg/mL; in [12], greater than 200 µg/mL; in [6], greater than 200 µg/mL; in data set [7] it was 50 µg/mL (≈ 201 µM). The minimal inhibitory concentration (MIC) in [9] was greater than 200 µg/mL; in data set [13], 3.13 µg/mL (≈ 12.6 µM).

For `CCCC1CC(=O)c2ccc(O)cc2O1` (stereo not drawn), the MIC in data set [11] was 200 µg/mL (≈ 970 µM); in data set [3], greater than 200 µg/mL; in [5], greater than 200 µg/mL; in data set [12], greater than 200 µg/mL; in data set [6], greater than 200 µg/mL; in data set [7], 200 µg/mL (≈ 970 µM). The MIC in data set [9] was greater than 200 µg/mL; in data set [13] it was 50 µg/mL (≈ 242 µM).

For the compound `CCCC1CC(=O)c2c(O)cc(O)cc2O1` (stereo not drawn), the MIC in data set [11] was 100 µg/mL (≈ 450 µM); in data set [3] it was greater than 200 µg/mL; in data set [5] it was greater than 200 µg/mL; in data set [12] it was 100 µg/mL (≈ 450 µM); in data set [6], 200 µg/mL (≈ 900 µM); in [7], 200 µg/mL (≈ 900 µM). Further, the MIC in data set [9] was greater than 200 µg/mL; in data set [13], 50 µg/mL (≈ 225 µM).

With `O=C1CC2(CCCCCC2)Oc2cc(O)ccc21`, the MIC in data set [11] is 50 µg/mL (≈ 203 µM); in data set [3], greater than 200 µg/mL; in [5] it was greater than 200 µg/mL; in data set [12], 50 µg/mL (≈ 203 µM); in [6] it was 200 µg/mL (≈ 812 µM); in data set [7], 100 µg/mL (≈ 406 µM). In addition, the results for the minimum inhibitory concentration (MIC) in data set [9] and in [13] were greater than 200 µg/mL and 12.5 µg/mL (≈ 50.7 µM), respectively.

The term IC50 denotes the concentration that inhibits the measured activity by half. By MIC is commonly meant the lowest concentration found to suppress growth. In general, solubility refers to how much of the substance goes into solution per volume.
